ChEMBL document CHEMBL4311988, “Identification of novel non-nucleoside vinyl-stilbene analogs as potent norovirus replication inhibitors with a potential host-targeting mechanism” (Eur J Med Chem, 2019)
The source made the active and inactive calls. The calls are words filed in the database; no cut-off is given here.

Assays:
[1] = Metabolic stability in human liver microsomes assessed as compound remaining at 1 uM after 30 mins in absence of NADPH by LC-MS/MS analysis relative to control; assay type: ADME, Microsome; conditions: read-out: Stability
Method in brief: (§1)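 Human or mouse liver microsomes (0.5 mg/ml) in 0.1 M phosphate buffer pH 7.4 were preincubated with compound at 1 μM for 5 min at 37 °C. An NADPH regeneration system was then added or omitted, and incubation continued 30 min at 37 °C. Reactions were stopped with acetonitrile containing internal standard. Parent compound remaining was measured by LC-MS/MS (C18 column, 0.1% formic acid water/acetonitrile).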

[2] = system: Norovirus; test: Antiviral activity against human norovirus infected in human HG23 cells assessed as inhibition of viral replication at 10 uM after 3 days by qRT-PCR analysis relative to control; assay type: functional; set-up: scale not given: the % may be the effect or the level left
[3] = system: Norovirus; test: Antiviral activity against human norovirus infected in HG23 cells assessed as inhibition of neomycin phosphotransferase protein expression after 5 days by Western blot analysis; assay type: functional, organism-based; conditions: HG23, 120 h
[4] = system: Feline calicivirus; test: Antiviral activity against feline calicivirus- infected in cat CRFK cells at >5 uM after 48 hrs by crystal violet staining based assay; assay type: functional, organism-based
[5] = Cytotoxicity against human HG23 cells assessed as reduction in cell viability after 3 days by tetrazolium dye based assay
Method in brief: (§2)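 HG23 cells were treated with DMSO or compound for 3 days, at 10 μM for single-point testing or across a dose range for CC50. Viability was read with a tetrazolium salt (EZ-CYTOX) reagent. Values are means of the most representative triplicate experiment with standard deviations.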

[6] = Therapeutic index, ratio of CC50 for cytotoxicity against human HG23 cells harboring human norovirus replicons to EC50 for antiviral activity against norovirus infected in human HG23 cells; assay type: toxicity, cell-based; conditions: read-out: Ratio CC50/EC50
[7] = Cytotoxicity against human HG23 cells assessed as cell viability at 10 uM after 3 days by tetrazolium dye based assay relative to control; conditions: read-out: Activity; method in brief: as §2
[8] = target: T1, Heat shock factor protein 1 (Homo sapiens) (UniProt Q00613); test: Activation of HSF-1 in human HG23 cells transfected with human norovirus at 10 uM after 72 hrs by dual-luciferase reporter gene assay; assay type: cell-based
T1 sequence (whole entry): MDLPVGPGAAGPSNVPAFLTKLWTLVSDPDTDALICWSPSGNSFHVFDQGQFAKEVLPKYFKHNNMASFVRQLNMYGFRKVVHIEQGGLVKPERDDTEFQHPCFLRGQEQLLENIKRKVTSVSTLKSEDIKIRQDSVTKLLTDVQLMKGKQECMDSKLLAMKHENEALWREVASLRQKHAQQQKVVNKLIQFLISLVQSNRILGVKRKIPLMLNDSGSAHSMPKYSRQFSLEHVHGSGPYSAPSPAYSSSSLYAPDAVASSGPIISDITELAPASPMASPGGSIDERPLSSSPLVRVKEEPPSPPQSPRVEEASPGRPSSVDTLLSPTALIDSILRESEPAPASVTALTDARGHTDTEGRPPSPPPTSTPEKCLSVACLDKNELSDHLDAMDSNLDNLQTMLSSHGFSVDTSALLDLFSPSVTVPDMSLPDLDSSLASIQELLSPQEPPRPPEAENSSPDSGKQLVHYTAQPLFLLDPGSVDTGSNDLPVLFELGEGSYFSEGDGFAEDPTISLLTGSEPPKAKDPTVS
Method in brief: (§3)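 HG23 cells carrying the NV replicon were transfected with a Cignal finder reporter array and then given DMSO or 10 μM test compound for 72 h. Luciferase activity for each pathway was read with a dual-luciferase reagent.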

[9] = target: T1, Heat shock factor protein 1 (Homo sapiens); test: Activation of HSF-1 in human HG23 cells transfected with human norovirus after 72 hrs by dual-luciferase reporter gene assay; assay type: cell-based; method in brief: as §3
[10] = Metabolic stability in mouse liver microsomes assessed as compound remaining at 1 uM preincubated for 5 mins followed by NADPH addition and measured after 30 mins in presence of NADPH relative to control; assay type: ADME, Microsome; conditions: read-out: Stability; method in brief: as §1
[11] = system: Norovirus; test: Antiviral activity against human norovirus infected in human HG23 cells assessed as inhibition of viral replication after 3 days by qRT-PCR analysis; assay type: functional, organism-based; conditions: HG23, 72 h
[12] = system: Murine norovirus 1; test: Antiviral activity against MNV-1 infected in mouse RAW264.7 cells at 0.05 to 10 uM after 48 hrs by crystal violet staining based assay; assay type: functional, cell-based
[13] = system: Norovirus GII.4; test: Inhibition of norovirus GII.4 RNA-dependent RNA polymerase using poly(C)RNA as substrate incubated for 10 mins and measured after 15 mins by picogreen staining based assay
Method in brief: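 Recombinant human norovirus GII.4 Sydney 2012 RdRp (400 ng) was preincubated with compound (10 μM) or DMSO (0.5% v/v) for 10 min at 25 °C. It was then added to 5 μM rGTP, 6 μg/mL poly(C), 2.5 mM MnCl₂, 5 mM DTT, 0.01% BSA and 0.005% Tween 20 in 20 mM Tris-HCl pH 7.5. After 15 min at 25 °C, reactions were stopped with 10 mM EDTA and dsRNA quantified by PicoGreen fluorescence (ex 480/em 520). Two independent experiments were run in triplicate.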

[14] = Metabolic stability in mouse liver microsomes assessed as compound remaining at 1 uM after 30 mins in absence of NADPH by LC-MS/MS analysis relative to control; assay type: ADME, Microsome; conditions: read-out: Stability; method in brief: as §1
[15] = Metabolic stability in human liver microsomes assessed as compound remaining at 1 uM preincubated for 5 mins followed by NADPH addition and measured after 30 mins by LC-MS/MS analysis relative to control; assay type: ADME, Microsome; conditions: read-out: Stability; method in brief: as §1
[16] = target: T2, Nuclear factor erythroid 2-related factor 2 (Homo sapiens) (UniProt Q16236); test: Activation of NRF2 pathway in human HG23 cells transfected with human norovirus at 10 uM after 72 hrs by dual-luciferase reporter gene assay; assay type: cell-based; method in brief: as §3
T2 sequence (whole entry): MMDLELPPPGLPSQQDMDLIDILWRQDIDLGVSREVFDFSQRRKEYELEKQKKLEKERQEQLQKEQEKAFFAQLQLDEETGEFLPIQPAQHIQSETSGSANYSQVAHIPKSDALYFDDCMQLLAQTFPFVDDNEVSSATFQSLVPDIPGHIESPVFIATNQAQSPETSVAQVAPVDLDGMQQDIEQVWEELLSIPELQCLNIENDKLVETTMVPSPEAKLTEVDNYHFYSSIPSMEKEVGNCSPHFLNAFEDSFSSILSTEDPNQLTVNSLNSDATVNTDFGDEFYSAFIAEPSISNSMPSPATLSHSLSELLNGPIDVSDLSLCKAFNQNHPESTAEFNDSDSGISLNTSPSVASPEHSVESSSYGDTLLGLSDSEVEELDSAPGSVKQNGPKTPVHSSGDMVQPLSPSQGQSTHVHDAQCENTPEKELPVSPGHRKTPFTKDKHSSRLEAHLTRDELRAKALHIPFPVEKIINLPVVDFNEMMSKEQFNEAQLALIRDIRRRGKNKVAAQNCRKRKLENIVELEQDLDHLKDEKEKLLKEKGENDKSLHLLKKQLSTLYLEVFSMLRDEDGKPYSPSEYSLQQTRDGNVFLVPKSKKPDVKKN

In the case of `C=Cc1c(OC)cc(/C=C/c2ccc(C(=O)N3CCN(Cc4ccc(C(F)(F)F)cc4)CC3)cc2)cc1OC`, the remaining at 0.5 h, 1 µM [1] is reported as 94.3%, the Activity [2] is reported as 4.2% and the EC50 [3] is reported as 800 nM. The Activity [4] was “Active”, the CC50 at 72 h [5] was > 100000 nM and the selectivity ratio [6] was > 41.2. The viability at 72 h, 10 µM [7] was 105%, the Activity [8] was “Active” and the Activity [9] was “Dose-dependent effect”. For the same compound, the remaining at 0.5 h, 1 µM [10] was 70.5%, the EC50 [11] was 2430 nM and the Activity [12] was “inactive”. The inhibition [13] was “inactive”, the remaining at 0.5 h, 1 µM [14] was 99.2% and the remaining at 0.5 h, 1 µM [15] was 89.1%. For the same compound, the Activity [16] was “Active”.
